# What was measured:
# [1] = target: NAD(P)H dehydrogenase [quinone] 1 (Homo sapiens) (UniProt P15559); assay: Activity at human recombinant NQO1 assessed as average rate of irreversible NADH oxidation after 30 to 40 mins by HPLC analysis
# Outline: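 Recombinant human NQO1 incubated with 50 µM quinone and 200 µM NADH in 25 mM Tris-HCl pH 7.4, 30–40 min at 22 °C. Reverse-phase C18 HPLC with methanol/10 mM potassium phosphate pH 6.0 gradient; NADH oxidation quantified at 340 nm. Average rate expressed as µmol NADH oxidized/min/mg NQO1.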
# [2] = target: NAD(P)H dehydrogenase [quinone] 1 (Homo sapiens) (UniProt P15559); assay: Activity at human recombinant NQO1 assessed as initial rate of cytochrome c reduction during the first 0 to 30 s by spectrophotometry
# Sequence of NAD(P)H dehydrogenase [quinone] 1 (Homo sapiens) (P15559 whole entry): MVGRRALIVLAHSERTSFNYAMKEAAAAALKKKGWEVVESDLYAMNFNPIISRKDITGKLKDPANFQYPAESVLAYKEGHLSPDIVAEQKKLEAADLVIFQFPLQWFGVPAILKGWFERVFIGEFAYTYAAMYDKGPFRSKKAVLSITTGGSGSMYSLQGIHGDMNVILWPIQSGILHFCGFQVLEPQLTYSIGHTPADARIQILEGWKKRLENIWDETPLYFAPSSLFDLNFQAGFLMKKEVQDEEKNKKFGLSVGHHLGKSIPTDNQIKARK
Activity [1] [µmol/min/mg],Activity [2] [µmol/min/mg],Structure (SMILES)
87.9,585,COC1=CC(=O)c2oc(C)c(C(C)O)c2C1=O (stereo not given)
,236,COC1=CC(=O)c2sc(C)c(CO)c2C1=O
27.6,290,COC1=CC(=O)c2onc(C)c2C1=O
5.51,553,COC1=CC(=O)c2sc(C)cc2C1=O
38.1,247,COC1=CC(=O)c2c(c(CO)nn2C)C1=O
27.4,897,COC1=CC(=O)c2sc(C=O)cc2C1=O
1.25,,COC1=CC(=O)c2c(c(CO)c(C)n2C)C1=O
,1220,CC1=CC(=O)c2ccccc2C1=O
,468,COC1=CC(=O)c2sc(CO)c(C)c2C1=O
24.5,900,COC1=CC(=O)c2sc(COC(C)=O)cc2C1=O
19.6,55.3,COC1=CC(=O)c2c(c(C)nn2C)C1=O
2.49,,COC1=CC(=O)c2c(c(C)c(CO)n2C)C1=O
53.9,555,COC(=O)c1cc2c(s1)C(=O)C=C(OC)C2=O
80.8,1020,COC1=CC(=O)c2oc(CO)c(C)c2C1=O
63.8,927,COC1=CC(=O)c2sc(CO)cc2C1=O

# From ChEMBL document CHEMBL2384954, “Benzofuran-, benzothiophene-, indazole- and benzisoxazole-quinones: excellent substrates for NAD(P)H:quinone oxidoreductase 1” (Bioorg Med Chem, 2013)
